Assay results published in article PMC11900868 (Science Advances, 2025).

Tested on: CCl4-induced liver fibrosis mice
Test: Res treatment of CCl4-induced liver fibrosis, histology and immunohistochemistry
Format: in vivo, male Balb/c mice
Details: CCl4 10 weeks then discontinued; 10 mg/kg intraperitoneal twice a week
Procedure, shortened: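 Fibrosis induced in male Balb/c mice by intraperitoneal 20% CCl4 in olive oil twice weekly: 0.1 ml week 1, 0.15 ml week 2, 0.2 ml thereafter. After 10 weeks, CCl4 stopped and resveratrol given intraperitoneally at 10 mg/kg twice weekly for 1 or 3 weeks. Liver sections stained with H&E and Sirius red, plus α-SMA and FAP immunostaining. Percent positive area quantified; mean ± SD, ANOVA.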

For `Oc1ccc(/C=C/c2cc(O)cc(O)c2)cc1` [Res, resveratrol], which “fibrotic tissue, HSCs activation and FAP expression after 1 week of treatment” value is on record?
The value was “significant reduction in fibrotic tissue, HSCs activation, and FAP expression levels”.

And the “fibrotic tissue, HSCs activation and FAP expression after 3 weeks of treatment” value?
The value was “all parameters approached normal levels”.
